# From PubChem BioAssay
# V-ATPase pH = regulators of yeast V-ATPase proton pumping, primary screen, pHLuorin cytosolic pH fluorescence; S. cerevisiae; 0.37% of 350,000 active; AID 504577, 2011; response, % at 10 µM; in the data active means response mostly above about 7.3%, no sharp cut-off; inactive means mostly below about 5.4%; further: actives read high
# ABCB6 inh MLPCN = ABCB6 transporter inhibitors, primary screen, K562-ABCB6 cells, flow cytometry, MLPCN library. K562-ABCB6 porphyrin accumulation, 1 h; hits give low values. fluorescence ratio to DMSO, % at 10 µM. 0.19% of 360,000 active;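 active means fluorescence ratio to DMSO below 75%, the collection mean minus 3 SD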;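 further: signal is porphyrin accumulated inside mitochondria; 100% equals median channel fluorescence of DMSO control wells; lower ratio means ABCB6 inhibition with less porphyrin fluorescence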
# Dynein cargo inh = inhibitors of GR-EGFP nuclear translocation, primary screen, dynein cargo transport inhibitor project, imaging, high-content, 3617.4 mouse cells; test concentration mostly 20 µM; stimulated with dexamethasone, 1 µM; hits give low values; z-score, hits read low; 0.47% of 220,000 active;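 active means plate z-score of nuclear minus cytoplasmic receptor signal below a set negative limit, without overly bright fluorescence or cell loss, cut at about -3.5 in these data, passing the limit was not always enough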;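 further: z-score of nuclear minus cytoplasmic ring GR-EGFP intensity difference per well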
#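 Buffer or medium: tet-free, stripped-serum medium; reagent: dexamethasone at 1.0 µM final, 30 min; incubation: 48 h induction, 1 h compound, 30 min dex at 37 °C; measured by: formaldehyde fixation, Hoechst nuclear stain, 10x automated fluorescence imaging; read-out: nuclear-to-cytoplasmic GR-EGFP distribution per well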
# p-CIP stab down = p/CIP-EGFP fusion destabilizers, primary screen, fluorescence, F442A cells | Q05BA5 | 16 h | decrease of EGFP signal, % at 10 µM | 0.01% of 290,000 active | AID 1984, 2009;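 active means EGFP signal decrease of at least 30% at 10 µM or well 3 SD below plate mean, unless failing retest; inactive means the rest, including hits failing retest or dose response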
# KCC2 mod = KCC2 cotransporter modulators, thallium flux, primary screen, cell-based, HEK293 KCC2, FluoZin-2 fluorescence, MLSMR. Solute carrier family 12 member 5 (Homo sapiens), Q9H2X9. KCC2 cells, thallium flux FluoZin-2 fluorescence. B-score of Tl+ flux slope (higher = more flux/activation; lower = inhibition) at 10 µM. 2.2% of 190,000 active. AID 1456, 2008;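 active means thallium flux slope and its plate-corrected score both differing from the plate sample mean at a set confidence after two filtering rounds, in either direction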;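 further: slope of fluorescence scaled to starting intensity during 10 to 20 s after thallium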
# Target sequence (Q9H2X9 whole entry, looked up): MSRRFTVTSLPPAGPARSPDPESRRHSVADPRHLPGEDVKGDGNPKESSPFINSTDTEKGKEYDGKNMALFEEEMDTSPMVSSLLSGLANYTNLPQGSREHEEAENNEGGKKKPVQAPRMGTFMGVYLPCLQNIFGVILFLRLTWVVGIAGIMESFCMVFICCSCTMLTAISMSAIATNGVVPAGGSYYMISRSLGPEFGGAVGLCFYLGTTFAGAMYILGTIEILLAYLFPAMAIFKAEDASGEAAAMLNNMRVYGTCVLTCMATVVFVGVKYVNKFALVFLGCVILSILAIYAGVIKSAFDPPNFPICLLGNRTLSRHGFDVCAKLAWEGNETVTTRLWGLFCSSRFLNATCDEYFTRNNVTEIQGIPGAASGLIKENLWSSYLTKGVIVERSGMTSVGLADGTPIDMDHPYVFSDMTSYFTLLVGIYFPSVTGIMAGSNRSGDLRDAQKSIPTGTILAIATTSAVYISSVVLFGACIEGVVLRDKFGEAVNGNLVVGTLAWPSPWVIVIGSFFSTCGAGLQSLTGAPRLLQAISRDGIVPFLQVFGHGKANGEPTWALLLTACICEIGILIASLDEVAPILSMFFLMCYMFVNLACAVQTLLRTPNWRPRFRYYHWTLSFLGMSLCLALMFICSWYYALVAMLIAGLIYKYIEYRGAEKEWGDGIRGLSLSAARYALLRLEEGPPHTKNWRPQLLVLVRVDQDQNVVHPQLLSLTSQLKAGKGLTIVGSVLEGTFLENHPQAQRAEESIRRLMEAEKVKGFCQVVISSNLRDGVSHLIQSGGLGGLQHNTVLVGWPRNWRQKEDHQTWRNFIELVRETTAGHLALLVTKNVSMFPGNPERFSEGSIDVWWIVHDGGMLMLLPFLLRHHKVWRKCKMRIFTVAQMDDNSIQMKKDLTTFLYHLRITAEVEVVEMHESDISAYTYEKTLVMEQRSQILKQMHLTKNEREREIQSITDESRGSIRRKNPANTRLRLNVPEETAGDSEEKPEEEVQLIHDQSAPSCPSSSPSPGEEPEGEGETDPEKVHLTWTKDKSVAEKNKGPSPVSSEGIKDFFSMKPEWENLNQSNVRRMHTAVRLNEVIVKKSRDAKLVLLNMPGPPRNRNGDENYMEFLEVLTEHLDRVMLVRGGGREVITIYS
# V-ATPase pH SP = yeast V-ATPase proton pumping modulators, confirmation, S. cerevisiae, pH-sensitive GFP, second cherry-pick | AID 602197, 2012 | S. cerevisiae pHLuorin cytosolic pH, V-ATPase proton transport | response, % at 10 µM | 2% of 980 active | shares compounds with V-ATPase pH; in the data active means response above about 24%;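 further: plate controls were vehicle wells for no effect and positive control wells for full effect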
# Active calls of the source: *; / = not tested or not shown; ! = not confirmed by another sample. Many of the other results were omitted from the sample, so hits are more common in it than they were.
SMILES,V-ATPase pH,ABCB6 inh MLPCN,Dynein cargo inh,p-CIP stab down,KCC2 mod,V-ATPase pH SP
C[C@H](NC(=O)c1ncn2c1C(=O)N[C@@H](C)C2)c1ccccc1,-0.1,98.0,/,/,/,/
CC(C)c1nnc(NC(=O)CCC(=O)NC2CCCCCC2)s1,5.0,101.0,/,-11.2,/,/
CN1/C(=C\C(=S)NC(=O)c2ccc([N+](=O)[O-])cc2)C(C)(C)c2ccccc21,13.4*,458.0,-0.0576,-19.8,0.811,0.1
CCOc1cccc(NC(=O)/C(C#N)=C\c2cn(CC(=O)O)c3ccccc23)c1,-1.2,103.0,/,-17.8,/,/
C#CCNC(=O)C1=C[C@H](C(C)(C)C)C[C@H](OCCCCO)O1,15.7*,102.0,/,/,/,1.7
CC(C)C(=O)Nc1cc(=O)[nH]c2ncnn12,10.3*,106.0,-0.0276,-9.9,/,-0.3
CCOC(=O)N1CCN(C(=O)C[C@@H]2C[C@@]3(C(=O)OCC)CCC=C3N(Cc3ccc(Cl)cc3Cl)C2=O)CC1,/,96.0,/,/,/,/
CCOC(=O)C1=C(C)NC(SCC(=O)OC)=C(C#N)C1c1ccc(C(=O)OC)cc1 (stereo not given),9.9*!,104.0,0.54,-12.7,/,-0.9
O=C(O)c1cc(-c2ccc(Cl)c(Cl)c2)n(-c2ccc(F)cc2)n1,12.5*,102.0,/,-3.6,/,1.2
Cn1cc(-c2cccc3nncn23)cn1,/,93.0,/,/,/,/
COc1ccc(OCCC(=O)OCC(=O)NCCc2ccccc2)cc1,7.6*,99.0,0.119,-3.7,-0.212,0.2
N#Cc1cc(N2CCCCC2)c([N+](=O)[O-])cc1C#N,-5.6,104.0,-0.976,-17.5,0.304,/
Cc1cccc2cc3c(N)c(C(=O)Nc4ccc(N5CCOCC5)cc4)sc3nc12,-1.0,109.0,-0.493,-43.7,/,/
COc1cccc(/C=C/C(=O)Nc2cc(S(=O)(=O)N3CCOCC3)ccc2OC)c1,11.8*,100.0,/,/,/,0.8
Cc1cc(C)c(C(=O)COC(=O)C2CCN(c3ccc(C(F)(F)F)cn3)CC2)c(C)c1,8.6*,98.0,/,/,/,-0.1
Cc1ccc(CNC(=O)Cn2cnc3c(OCc4ccccc4)ncnc32)o1,-0.1,102.0,/,/,/,/
CC(C)CN(CC(C)C)S(=O)(=O)N1CCC(C(=O)NCc2ccc3c(c2)OCO3)CC1,-0.8,96.0,1.05,-0.5,0.232,/
O=C(/C=C/c1ccccc1)NCCS(=O)(=O)N1CCN(c2ccccc2)CC1,6.5*,97.0,/,/,/,1.2
Cc1cccc(NC(=O)COC(=O)CCCC2=NS(=O)(=O)c3ccccc3N2)c1,-2.8,103.0,/,-3.5,/,/
NC1=NC[C@@H](Cc2ccc(O)cc2)N1CCC12CC3CC(CC(C3)C1)C2,1.4,97.0,/,/,/,/
CCn1c(C)cc2c(c1=O)C(c1ccncc1)C(C#N)=C(N)O2 (stereo not given),4.7,91.0,-0.162,-0.3,-0.671,/
O=C(NCc1ccco1)c1sc(=S)n2c1[nH]c(=O)c1ccccc12,-0.2,96.0,-0.438,-15.3,/,/
Cc1nc(C(=O)Nc2ccc(Cl)cc2)sc1C1(C)CC(c2cccc([N+](=O)[O-])c2)=NO1 (stereo not given),10.0*,98.0,/,/,/,-4.0
O=S(=O)(c1ccc(F)cc1)N1CCN(CC(O)COCC2CCCO2)CC1 (stereo not given),9.8*,98.0,/,/,/,0.3
CN(Cc1nc(-c2cccs2)no1)CC1COCCO1 (stereo not given),-7.7,101.0,0.00542,7.6,-0.00788,/
SMILES,V-ATPase pH,ABCB6 inh MLPCN,Dynein cargo inh,p-CIP stab down,KCC2 mod,V-ATPase pH SP
COc1ccc(CC(=O)N2CC(=O)N(CCc3ccccc3)C(=O)C2)cc1,8.7*,92.0,-0.727,-10.3,/,-0.5
COc1ccc(/C=N/NC(=O)C2c3ccccc3-c3ccccc32)cc1,26.6*,92.0,-0.0467,-3.1,-0.0965,0.4
CC(C)(C)/C(O)=C(/C#N)c1nc2ccccc2[nH]1,-2.8,97.0,0.381,5.7,/,/
Cc1sc2ncnc(SCC(=O)c3ccc(Cl)s3)c2c1C,/,/,0.044,-10.9,1.42,/
Cc1nn(CC#N)c(=O)n1-c1ccc(Cl)cc1,1.4,90.0,-0.161,-11.8,-0.127,-3.7
Cc1n[nH]c(=S)n1-c1ccc(Cl)cc1,-1.8,92.0,0.341,-10.1,/,-2.2
O=C(N/N=C/c1cc2c(cc1Br)OCO2)c1ccccn1,3.9,100.0,-0.275,6.7,-2.96,/
COc1ccc(C(=O)Nc2cc(C)nn2-c2ccc(F)cc2)cc1,11.4*,99.0,/,7.0,/,-4.5
CC(C)c1ccc(C2(C)NC(=O)N(CC(=O)N3CCN(C(=O)c4cccs4)CC3)C2=O)cc1 (stereo not given),-7.2,99.0,/,/,/,/
COc1ccc(OC)c(NC(=O)c2ccc(OC3CSC3)cc2)c1,12.7*,101.0,-0.147,0.9,0.0266,-1.7
Cc1ccc(C)c(NC(=S)NCc2ccccc2)c1,-0.4,96.0,/,-11.7,/,/
CSc1ncccc1C(=O)N1CCN(S(=O)(=O)c2ccc3ccccc3c2)CC1,10.3*,95.0,/,/,/,0.8
O=C(c1ccccc1)N1CCN(c2nc3ccc([N+](=O)[O-])cc3s2)CC1,15.5*,89.0,1.35,-7.0,-0.871,-2.7
Cc1ccc(S(=O)(=O)NCCC(=O)N2CCN(S(=O)(=O)c3cccc(F)c3)CC2)cc1C,9.1*,93.0,/,/,/,-5.1
CN(C(=O)COC(=O)c1ccc(C(C)(C)C)cc1)C1CCS(=O)(=O)C1 (stereo not given),-2.8,102.0,/,/,/,/
Cc1cc(=O)oc2cc(NC(=O)c3c(Cl)cnn3C)ccc12,9.2*,92.0,/,4.4,/,0.9
COc1ccc2cc(S(=O)(=O)N3CCN(C)CC3)ccc2c1,12.6*,95.0,0.303,-2.4,0.617,-1.2
Cc1ccc(S(=O)(=O)N2CCN(C(=O)COC(=O)c3cccnc3Cl)CC2)c(C)c1,12.7*,98.0,/,/,/,-0.2
COc1ccc(C(=O)CCC(=O)NC2=NCCS2)cc1,1.8,101.0,/,-7.8,/,-3.5
C=C(C)CSc1nnc(-c2cc(OC)c(OC)c(OC)c2)n1N,-0.3,94.0,-0.548,-4.8,/,/
COCCn1c(=O)[nH]c2cc(C(=O)N3CCN(c4ccccc4OC)CC3)ccc2c1=O,10.0*,99.0,0.00719,-6.6,0.0827,-0.4
COCCn1nnnc1C(C(C)C)N1CCCC(C)C1 (stereo not given),8.8,102.0,-0.721,4.7,0.0379,/
NNC(=O)CNC(=O)c1cccc(Br)c1,25.7*,99.0,0.154,-7.9,-0.498,-5.9
Cc1cc(C(=O)CSc2nncs2)c(C)n1Cc1ccco1,2.5,92.0,-0.0581,-2.4,0.229,/
C/C(=N\NC(=S)NC1CCCCC1)c1ccc(OC(F)F)cc1OC(F)F,1.6,97.0,0.0663,-7.1,0.256,/
